Reference: ChEMBL document CHEMBL1136634, “Synthesis and photoreactivity of caged blockers for glutamate transporters” (Bioorg Med Chem Lett, 2003)

Key:
[1] = Glutamate uptake inhibition assay on glutamate transporters (excitatory amino acid transporters EAAT2) stably expressed on MDCK cells after 20 min U.V irradiation; assay type: cell-based; conditions: Canis lupus familiaris, light or radiation study
Outline: (§1)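 Before assay, caged compound in PBS(+) (1 mM CaCl2, 1 mM MgCl2, pH 7.4) was held in 1 mm quartz cuvettes in a dark box and irradiated with a 365 nm UV hand lamp at room temperature. Relative specific uptake came from three experiments, and IC50 was derived.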

[2] = Glutamate uptake inhibition assay on glutamate transporters (excitatory amino acid transporters EAAT2) stably expressed on MDCK cells after 1 min U.V irradiation; assay type: cell-based; conditions: Canis lupus familiaris, light or radiation study; outline: as §1
[3] = Glutamate uptake inhibition assay on glutamate transporters (excitatory amino acid transporters EAAT2) stably expressed on MDCK cells before U.V radiation; assay type: cell-based; conditions: Canis lupus familiaris
[4] = Half-life was determined; assay type: ADME; conditions: human
[5] = Glutamate uptake inhibition assay on glutamate transporters (excitatory amino acid transporters EAAT2) stably expressed on MDCK cells after 10 min U.V irradiation; assay type: cell-based; conditions: Canis lupus familiaris, light or radiation study; outline: as §1
[6] = Glutamate uptake inhibition assay on glutamate transporters (excitatory amino acid transporters EAAT2) stably expressed on MDCK cells after 5 min U.V irradiation; assay type: cell-based; conditions: Canis lupus familiaris, light or radiation study; outline: as §1
[7] = Glutamate uptake inhibition assay on EAAT2 stably expressed on MDCK cells; assay type: cell-based, Canis lupus familiaris

SMILES	IC50 [3] [µM]	half-life [4] [min]	IC50 ([7]; Canis lupus familiaris, MDCK) [µM]	other results
N[C@H](C(=O)OCc1cc(=O)oc2cc(OCC(=O)O)ccc12)[C@H](OCc1ccccc1)C(=O)O	124	3.7	–	IC50 [1]: 5.6 µM; IC50 [2]: 24 µM; IC50 [5]: 7 µM; IC50 [6]: 8.6 µM
N[C@H](C(=O)O)[C@H](OCc1ccccc1)C(=O)O	1.3	–	–	–
COc1cc(C(C)OC(=O)[C@@H](N)[C@H](OCc2ccccc2)C(=O)O)c([N+](=O)[O-])cc1OC (stereo in doubt; 3a)	–	–	–	T1/2 [4]: 57.2 min; IC50 ([7]; mdck): 103 µM

Now from value to compound, other results behind:

IC50 [3] [µM]	half-life [4] [min]	IC50 ([7]; Canis lupus familiaris, MDCK) [µM]	SMILES	other results
–	3.9	124	COc1ccc2c(COC(=O)[C@@H](N)[C@H](OCc3ccccc3)C(=O)O)cc(=O)oc2c1	–
–	45.2	111	COc1cc(C(C)OC(=O)[C@@H](N)[C@H](OCc2ccccc2)C(=O)O)c([N+](=O)[O-])cc1OC (stereo in doubt; 3b)	–
